Measured values from PMC3077087 (Cancer research, 2011).

Experiments:
[1] = molecular target: mTOR (Homo sapiens, UniProt P42345); assay: Panel of 98 purified protein kinases: mTOR; format: biochemical; settings: 98 purified protein kinases panel
[2] = molecular target: PI3Kδ (Homo sapiens, UniProt O00329); assay: Panel of 98 purified protein kinases: PI3Kδ; format: biochemical; settings: 98 purified protein kinases panel, data not shown
[3] = molecular target: PI3Kγ (Homo sapiens, UniProt P48736); assay: Panel of 98 purified protein kinases: PI3Kγ; format: biochemical; settings: 98 purified protein kinases panel, data not shown
[4] = molecular target: RET (Homo sapiens, UniProt P07949); assay: Panel of 98 purified protein kinases: RET; format: biochemical; settings: 98 purified protein kinases panel, data not shown
[5] = molecular target: PIP5Kγ (Homo sapiens, UniProt O60331); assay: Panel of 98 purified protein kinases: PIP5Kγ; format: biochemical; settings: 98 purified protein kinases panel, data not shown
[6] = molecular target: T1, PDK1 (Homo sapiens, UniProt O15530); assay: Activity against PDK1; format: biochemical
T1 sequence (O15530 1-556): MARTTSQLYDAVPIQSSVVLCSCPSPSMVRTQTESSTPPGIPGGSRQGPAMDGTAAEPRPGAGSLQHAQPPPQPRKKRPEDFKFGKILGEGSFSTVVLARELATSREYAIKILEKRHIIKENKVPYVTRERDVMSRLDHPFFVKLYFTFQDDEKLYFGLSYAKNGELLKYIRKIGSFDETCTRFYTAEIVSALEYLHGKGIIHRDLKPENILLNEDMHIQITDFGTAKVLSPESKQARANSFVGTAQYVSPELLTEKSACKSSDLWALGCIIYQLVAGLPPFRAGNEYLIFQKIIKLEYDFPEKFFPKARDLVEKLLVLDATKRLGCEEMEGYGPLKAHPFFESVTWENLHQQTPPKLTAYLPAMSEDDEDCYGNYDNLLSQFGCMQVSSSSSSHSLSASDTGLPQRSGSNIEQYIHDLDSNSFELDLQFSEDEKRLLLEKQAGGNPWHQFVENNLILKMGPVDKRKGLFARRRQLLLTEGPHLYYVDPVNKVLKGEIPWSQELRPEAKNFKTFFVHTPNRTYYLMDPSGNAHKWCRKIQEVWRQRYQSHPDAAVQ

[7] = test system: mTORC1 and mTORC2 signaling; assay: In vitro mTORC1/mTORC2 signaling; format: cell-based; settings: for Akt phosphorylation at mTORC2-specific Ser473 site: Supplemental Figure 1A
[8] = test system: GEO colorectal xenograft; assay: GEO xenograft pharmacodynamics; format: in vivo, mice; settings: GEO xenografts, 12 days
Procedure, shortened: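 GEO cells implanted s.c. in right flank of nu/nu CD-1 mice and dosed for 12 days. Tumors collected 2, 8 and 24 h post-dose and snap frozen. Phospho- and total 4E-BP1 (37/46), Akt (473), S6 (235/236) quantified by Western blot; n=2.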

[9] = test system: GEO colorectal xenograft; assay: GEO xenograft tumor growth; format: in vivo, mice; settings: GEO xenografts, compared with rapamycin
[10] = test system: RIP-Tag2 tumors; assay: RIP-Tag2 tumor vascularity; format: in vivo, mice
Procedure, shortened: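 RIP-Tag2 mice, 9–10 weeks old, dosed up to 7 days. Vehicle (Labrafil or water); test compound 75 mg/kg BID by gavage; OSI-930 200 mg/kg QD by gavage; rapamycin 20 mg/kg QD ip. Perfusion-fixed, 60–80 µm sections stained for CD31 and basement membrane. Area density at threshold 30–50; empty sleeves scored. SEM of 3–8 mice per group; ANOVA/Fisher PLSD.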

[11] = test system: RIP-Tag2 tumors; assay: Vascular regrowth after cessation of OSI-930 in RIP-Tag2 tumors; format: in vivo, mice
[12] = test system: RIP-Tag2 tumors; assay: Intratumoral hemorrhage; format: in vivo, mice; settings: 4 days after cessation of OSI-930
Procedure, shortened: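 Regrowth design in 10-week-old RIP-Tag2 mice: OSI-930 for 7 days, then vehicle, test compound or rapamycin for 4 days; vehicle-only arm runs 11 days. Perfusion-fixed tumors cut at 60–80 µm. Erythrocytes immunostained; area density from fluorescence images at empirical threshold 30–50. Values are SEM of 3–8 mice per group; ANOVA with Fisher PLSD.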

[13] = molecular target: JNK3 (Homo sapiens, UniProt P53779); assay: Panel of 98 purified protein kinases: JNK3; format: biochemical; settings: 98 purified protein kinases panel, data not shown
[14] = molecular target: MEK2 (Homo sapiens, UniProt P36507); assay: Panel of 98 purified protein kinases: MEK2; format: biochemical; settings: 98 purified protein kinases panel, data not shown
[15] = test system: RIP-Tag2 tumors; assay: VEGF in RIP-Tag2 tumor lysates, multiplex antibody array; format: in vivo, mice; settings: for VEGF-B expression: data not shown
Procedure, shortened: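 Tumors from RIP-Tag2 mice given vehicle, test compound or rapamycin. Tumor lysates run on mouse angiogenesis antibody arrays per manufacturer's directions. VEGF signal read as pixel density. SEM of 3–8 mice per group; ANOVA with Fisher PLSD.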

[16] = test system: RIP-Tag2 pancreatic neuroendocrine tumors; assay: Signaling, proliferation and apoptosis in RIP-Tag2 tumors, single agents; format: in vivo, mice; settings: for Akt and 4E-BP1 phosphorylation: 7-day treatment
Procedure, shortened: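 RIP-Tag2 mice (9–10 weeks) treated 7 days: test compound 75 mg/kg BID gavage, rapamycin 20 mg/kg QD ip, or vehicle. Perfusion-fixed tumor sections (60–80 µm) immunostained for phospho-S6K, phospho-Akt and phospho-4E-BP1 with CD31, plus phospho-histone H3 and activated caspase-3. Examined by fluorescence/confocal microscopy and quantified. SEM of 3–8 mice per group; ANOVA with Fisher PLSD.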

RET, sequence (P07949 29-1114, species assumed): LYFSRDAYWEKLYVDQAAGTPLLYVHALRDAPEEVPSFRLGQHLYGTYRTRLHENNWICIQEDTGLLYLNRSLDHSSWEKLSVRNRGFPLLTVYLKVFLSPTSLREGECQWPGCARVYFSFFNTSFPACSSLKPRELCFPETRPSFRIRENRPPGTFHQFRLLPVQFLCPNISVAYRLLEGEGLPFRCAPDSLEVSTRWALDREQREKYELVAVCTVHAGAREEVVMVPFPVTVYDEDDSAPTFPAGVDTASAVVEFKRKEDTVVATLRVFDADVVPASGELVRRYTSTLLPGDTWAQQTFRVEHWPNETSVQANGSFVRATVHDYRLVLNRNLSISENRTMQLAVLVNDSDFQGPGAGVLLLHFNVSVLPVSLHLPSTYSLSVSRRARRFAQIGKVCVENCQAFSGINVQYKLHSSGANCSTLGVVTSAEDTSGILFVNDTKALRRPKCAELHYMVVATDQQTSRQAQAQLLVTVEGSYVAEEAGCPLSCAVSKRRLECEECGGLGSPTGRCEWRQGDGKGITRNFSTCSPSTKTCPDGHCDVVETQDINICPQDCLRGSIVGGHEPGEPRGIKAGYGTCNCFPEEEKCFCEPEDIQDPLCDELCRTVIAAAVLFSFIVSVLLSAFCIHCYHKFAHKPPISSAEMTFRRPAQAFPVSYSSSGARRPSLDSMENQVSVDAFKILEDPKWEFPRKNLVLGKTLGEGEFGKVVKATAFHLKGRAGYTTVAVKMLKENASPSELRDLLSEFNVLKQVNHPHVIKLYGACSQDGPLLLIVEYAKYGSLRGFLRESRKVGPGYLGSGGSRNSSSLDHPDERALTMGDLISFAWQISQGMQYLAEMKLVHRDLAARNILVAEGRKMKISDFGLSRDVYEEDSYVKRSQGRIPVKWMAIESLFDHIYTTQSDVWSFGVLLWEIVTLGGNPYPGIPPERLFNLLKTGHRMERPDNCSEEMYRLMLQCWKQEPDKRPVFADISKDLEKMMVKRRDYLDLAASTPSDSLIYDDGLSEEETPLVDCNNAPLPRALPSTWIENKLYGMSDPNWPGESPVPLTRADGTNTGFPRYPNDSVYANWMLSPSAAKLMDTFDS
PI3Kδ, sequence (O00329 whole entry, species assumed): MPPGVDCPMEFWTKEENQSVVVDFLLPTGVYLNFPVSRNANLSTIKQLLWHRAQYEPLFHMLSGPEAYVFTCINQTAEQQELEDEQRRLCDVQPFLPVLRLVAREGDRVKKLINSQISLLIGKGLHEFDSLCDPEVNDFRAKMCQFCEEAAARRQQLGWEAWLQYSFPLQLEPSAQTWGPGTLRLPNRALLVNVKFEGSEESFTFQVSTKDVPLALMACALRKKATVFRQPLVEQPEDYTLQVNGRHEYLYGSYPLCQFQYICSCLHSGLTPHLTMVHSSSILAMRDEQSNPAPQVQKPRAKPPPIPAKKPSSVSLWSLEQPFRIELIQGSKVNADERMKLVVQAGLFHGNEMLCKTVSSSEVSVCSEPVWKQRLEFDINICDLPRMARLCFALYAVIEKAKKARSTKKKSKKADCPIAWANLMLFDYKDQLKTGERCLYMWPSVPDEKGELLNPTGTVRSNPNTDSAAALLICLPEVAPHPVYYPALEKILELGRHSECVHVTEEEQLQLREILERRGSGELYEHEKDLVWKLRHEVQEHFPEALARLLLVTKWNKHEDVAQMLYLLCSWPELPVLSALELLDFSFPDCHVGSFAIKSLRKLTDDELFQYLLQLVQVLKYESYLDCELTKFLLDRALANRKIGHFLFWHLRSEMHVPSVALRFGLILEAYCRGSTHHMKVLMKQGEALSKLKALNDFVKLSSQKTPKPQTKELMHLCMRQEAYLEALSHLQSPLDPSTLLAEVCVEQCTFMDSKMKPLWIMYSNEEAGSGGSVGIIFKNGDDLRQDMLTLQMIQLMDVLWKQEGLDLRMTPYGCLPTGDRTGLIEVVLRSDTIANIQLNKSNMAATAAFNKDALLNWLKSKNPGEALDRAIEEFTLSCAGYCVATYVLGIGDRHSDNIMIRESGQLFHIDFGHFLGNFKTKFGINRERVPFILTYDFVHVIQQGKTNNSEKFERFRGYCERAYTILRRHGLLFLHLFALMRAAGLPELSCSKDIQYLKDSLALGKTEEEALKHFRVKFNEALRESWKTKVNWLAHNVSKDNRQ
PI3Kδ, sequence (P27986 whole entry partner, species assumed): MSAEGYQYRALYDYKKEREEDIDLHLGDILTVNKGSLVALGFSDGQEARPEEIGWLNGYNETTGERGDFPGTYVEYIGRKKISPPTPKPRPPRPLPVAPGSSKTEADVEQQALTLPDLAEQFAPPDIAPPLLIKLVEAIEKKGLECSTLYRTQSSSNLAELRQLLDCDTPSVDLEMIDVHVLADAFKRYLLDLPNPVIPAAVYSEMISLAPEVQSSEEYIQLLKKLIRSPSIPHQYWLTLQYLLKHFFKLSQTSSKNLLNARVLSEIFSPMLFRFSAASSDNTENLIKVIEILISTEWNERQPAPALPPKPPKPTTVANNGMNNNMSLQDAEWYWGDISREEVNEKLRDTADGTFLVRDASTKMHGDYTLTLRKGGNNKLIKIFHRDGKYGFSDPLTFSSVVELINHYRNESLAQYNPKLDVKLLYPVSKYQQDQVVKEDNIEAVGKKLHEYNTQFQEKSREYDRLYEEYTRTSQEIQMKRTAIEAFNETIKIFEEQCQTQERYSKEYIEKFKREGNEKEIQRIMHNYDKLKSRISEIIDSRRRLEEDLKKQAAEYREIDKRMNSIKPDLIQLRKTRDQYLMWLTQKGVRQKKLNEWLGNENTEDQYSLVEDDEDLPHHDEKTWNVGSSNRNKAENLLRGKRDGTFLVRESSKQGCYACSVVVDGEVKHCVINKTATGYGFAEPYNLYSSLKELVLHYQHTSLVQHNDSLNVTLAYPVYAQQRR
PI3Kγ, sequence (P48736 whole entry, species assumed): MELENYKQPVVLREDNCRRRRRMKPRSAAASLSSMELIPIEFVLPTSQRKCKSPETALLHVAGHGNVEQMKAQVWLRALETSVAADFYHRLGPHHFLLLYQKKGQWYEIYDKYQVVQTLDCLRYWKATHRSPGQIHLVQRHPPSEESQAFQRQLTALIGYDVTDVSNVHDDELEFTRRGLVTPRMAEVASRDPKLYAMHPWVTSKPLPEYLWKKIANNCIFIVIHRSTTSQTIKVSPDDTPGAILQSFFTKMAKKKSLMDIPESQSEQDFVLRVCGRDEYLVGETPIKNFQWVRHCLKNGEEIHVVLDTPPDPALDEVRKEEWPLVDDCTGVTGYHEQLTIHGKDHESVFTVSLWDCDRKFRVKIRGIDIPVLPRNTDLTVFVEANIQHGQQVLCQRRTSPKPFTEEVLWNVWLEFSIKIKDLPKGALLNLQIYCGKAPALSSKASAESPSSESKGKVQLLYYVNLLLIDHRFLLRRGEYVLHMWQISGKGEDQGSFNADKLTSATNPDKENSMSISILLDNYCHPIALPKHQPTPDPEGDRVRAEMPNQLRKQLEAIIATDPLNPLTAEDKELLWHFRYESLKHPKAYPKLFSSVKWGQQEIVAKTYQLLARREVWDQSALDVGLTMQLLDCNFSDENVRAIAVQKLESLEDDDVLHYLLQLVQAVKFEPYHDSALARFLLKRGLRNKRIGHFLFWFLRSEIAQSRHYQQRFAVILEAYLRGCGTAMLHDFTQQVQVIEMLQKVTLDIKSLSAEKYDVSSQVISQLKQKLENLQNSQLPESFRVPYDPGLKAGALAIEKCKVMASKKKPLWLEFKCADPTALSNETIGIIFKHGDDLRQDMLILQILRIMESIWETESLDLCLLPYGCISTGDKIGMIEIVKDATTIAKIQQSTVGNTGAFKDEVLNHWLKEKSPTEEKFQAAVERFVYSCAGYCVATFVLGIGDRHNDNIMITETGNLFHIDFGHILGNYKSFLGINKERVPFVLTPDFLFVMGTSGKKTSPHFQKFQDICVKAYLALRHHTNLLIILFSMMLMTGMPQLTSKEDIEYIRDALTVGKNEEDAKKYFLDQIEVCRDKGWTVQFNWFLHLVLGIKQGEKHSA
JNK3, sequence (P53779 whole entry, species assumed): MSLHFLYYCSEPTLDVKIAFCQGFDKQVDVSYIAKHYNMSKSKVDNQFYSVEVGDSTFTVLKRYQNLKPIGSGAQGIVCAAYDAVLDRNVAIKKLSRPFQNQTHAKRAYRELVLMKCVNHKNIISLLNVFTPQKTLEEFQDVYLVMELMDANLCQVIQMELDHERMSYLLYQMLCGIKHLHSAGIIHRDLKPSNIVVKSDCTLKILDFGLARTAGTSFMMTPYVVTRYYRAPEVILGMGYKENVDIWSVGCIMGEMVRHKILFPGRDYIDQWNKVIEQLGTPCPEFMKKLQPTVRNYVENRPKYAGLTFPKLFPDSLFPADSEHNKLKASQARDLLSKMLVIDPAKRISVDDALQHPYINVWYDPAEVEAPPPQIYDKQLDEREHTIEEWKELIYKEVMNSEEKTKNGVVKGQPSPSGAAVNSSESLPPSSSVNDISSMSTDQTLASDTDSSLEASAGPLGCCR
PIP5Kγ, sequence (O60331 whole entry): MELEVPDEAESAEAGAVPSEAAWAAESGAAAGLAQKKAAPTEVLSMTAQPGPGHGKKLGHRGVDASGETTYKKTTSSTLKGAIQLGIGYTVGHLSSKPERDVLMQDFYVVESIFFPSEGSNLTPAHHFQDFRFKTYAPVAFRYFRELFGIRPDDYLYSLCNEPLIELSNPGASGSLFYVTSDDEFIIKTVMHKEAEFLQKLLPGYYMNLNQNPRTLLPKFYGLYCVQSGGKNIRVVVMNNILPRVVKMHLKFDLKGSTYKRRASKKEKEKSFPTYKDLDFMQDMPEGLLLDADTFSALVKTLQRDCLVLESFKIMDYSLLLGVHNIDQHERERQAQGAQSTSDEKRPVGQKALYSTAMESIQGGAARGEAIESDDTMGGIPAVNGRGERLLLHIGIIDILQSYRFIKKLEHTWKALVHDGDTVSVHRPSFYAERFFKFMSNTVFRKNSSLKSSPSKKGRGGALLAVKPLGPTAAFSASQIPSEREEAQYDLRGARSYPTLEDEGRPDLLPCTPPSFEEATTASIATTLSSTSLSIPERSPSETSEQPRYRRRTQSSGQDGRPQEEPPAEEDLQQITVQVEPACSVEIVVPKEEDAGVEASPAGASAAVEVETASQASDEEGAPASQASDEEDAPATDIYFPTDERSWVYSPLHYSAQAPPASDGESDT

| SMILES | inhibition of mTOR [1] | inhibition of PI3Kδ [2] | inhibition of PI3Kγ [3] | inhibition of RET [4] | activity against PDK1 [6] | 4E-BP1 phosphorylation at Ser37/46 [7] | Akt phosphorylation at mTORC2-specific Ser473 site [7] | tumor growth [9] | empty basement membrane sleeves (vessel regression) ([10]; RIP-Tag2, 7 days) | VEGF-B expression [15] | Akt and 4E-BP1 phosphorylation [16] | further results |
| --- | --- | --- | --- | --- | --- | --- | --- | --- | --- | --- | --- | --- |
| COc1cccc2cc(-c3nc([C@H]4CC[C@H](C(=O)O)CC4)n4ncnc(N)c34)[nH]c12 [OSI-027] | fully inhibited | greater than 90% | greater than 90% | greater than 90% | inactive | inhibited | dose-dependently attenuated | slowed tumor growth more than did rapamycin | – | – | – | inhibition of PIP5Kγ [5]: significantly inhibited; 4E-BP1, Akt, and S6 phosphorylation ([8]; 65 mg/kg, after 2 hours): decreased |
| O=C(Nc1ccc(OC(F)(F)F)cc1)c1sccc1NCc1ccnc2ccccc12 [OSI-930] | – | – | – | – | – | – | – | – | numerous | – | – | decrease in vessel density ([11]; OSI-930 7 days, then vehicle 4 days after cessation): 18%; reduction of tumor vascularity ([11]; regrowth study, OSI-930 for 7 days): 63%; TER-119 levels, difference from baseline [12]: ≤ 28% |
| Nc1nccn2c1c(-c1cc3cccc(Cl)c3[nH]1)nc2[C@H]1CC[C@H](C(=O)O)CC1 [OXA-01] | fully inhibited | greater than 90% | greater than 90% | greater than 90% | inactive | inhibited | dose-dependently attenuated | slowed tumor growth more than did rapamycin | not apparent | unchanged | decreased | inhibition of JNK3 [13]: inhibited; inhibition of MEK2 [14]: inhibited; reduction of tumor vascularity (CD31) ([10]; RIP-Tag2, at 1, 2, or 4 days): not detectably reduced; decrease in tumor vessel regrowth ([11]; named drug for 1 day after withdrawal of OSI-930, data not shown): no significant decrease; apoptosis measured by activated-caspase-3 ([16]; 7 days): increased; cellular proliferation determined by phospho-histone H3 ([16]; 7 days): decreased |
| CO[C@H]1C[C@@H]2CC[C@@H](C)[C@@](O)(O2)C(=O)C(=O)N2CCCC[C@H]2C(=O)O[C@H]([C@H](C)C[C@@H]2CC[C@@H](O)[C@H](OC)C2)CC(=O)[C@H](C)/C=C(\C)[C@@H](O)[C@@H](OC)C(=O)[C@H](C)C[C@H](C)/C=C/C=C/C=C/1C [rapamycin, reference compound] | – | – | – | – | – | failed to inhibit | failed to inhibit | – | not apparent | unchanged | not observed | S6Kinase and its substrate S6 [7]: inhibited; phospho-S6 and phospho-4E-BP1 ([8]; 20 mg/kg): inhibited; reduction of VEGF-A (densitometric analysis) [15]: no significant reduction; reduction of tumor vascularity (CD31) compared to baseline ([10]; RIP-Tag2, 7 days): not significantly reduced; phopsho-S6K relative to control [16]: inhibited |
